Assay results taken from PubChem BioAssay.
Inconclusive results are not listed.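 The calls were made as follows, unless noted: active = viability at or below 27.92% in each of two runs, the all-compound median minus 4 SD; inconclusive = no clear call, values can overlap the other calls; inactive = the rest.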

Key:
[1] = OD615 S. cerevisiae growth inhibition, permissive medium, pilot counter-assay, permissive growth control for S. cerevisiae lifespan shortening project (AID 705;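 active = growth inhibition above 25% in both replicates, a cutoff set 3 SD above the mean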); conditions: OD615, 24 h, at 10 µM, hits give high values
Method in brief: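 assay system = Saccharomyces cerevisiae strain carrying genetically modified DeaD replicative-lifespan system | medium = SC raffinose/galactose permissive medium | dosing = 10 µM single dose, 0.25% DMSO | schedule = 24 h compound exposure at 30 °C after 4 h pre-growth | measured by = OD at 615 nm | read-out basis = growth inhibition from lowered OD615 after 24 h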

[2] = Restrictive medium S. cerevisiae growth inhibition, OD615, pilot screen of yeast lifespan reduction project, restrictive growth control (AID 706;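 active = growth inhibition above a set limit, 3 SD over mean compound inhibition, in both replicates, cut at about 43% in these data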;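 also: modified DeaD lifespan yeast strain shifted to restrictive glucose medium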); conditions: OD615, 48 h, at 10 µM, hits give high values
Method in brief: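 Buffer or medium: CSMM-D glucose medium. Material: genetically modified Saccharomyces cerevisiae, DeaD replicative lifespan assay strain. Times: 48 h compound exposure at 30 °C. Measured by: optical density at 615 nm.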

[3] = viability gain of MRP-1-high H69AR cells under doxorubicin, pilot screen, MRP-1 activator project, CellTiter-Glo, duplicate (AID 807;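 active = viability increase at or above a cutoff of the median across tested compounds plus 3 SD, cut at about 8.5% in these data, passing the limit was not always enough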;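 also: compound pretreatment 18-22 h then 72 h combined with doxorubicin; 0% = doxorubicin alone and 100% = vehicle without doxorubicin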); conditions: H69AR viability with doxorubicin, CellTiter-Glo luminescence; at 10 µM; hits give high values
[4] = growth suppression of beta-catenin knockout HCT116, pilot screen, human colon tumor cells (AID 823;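 active = cell viability at or below a set limit in both duplicate runs, the limit being the all-compound median minus 4 SD, cut at about 23% in these data, passing the limit was not always enough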;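 also: 0% = wells killed by 20 µM Hyamine and 100% = untreated DMSO cell wells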); conditions: CellTiter-Glo, 60 h, at 10 µM, hits give low values
[5] = growth suppression of PTEN-deleted HCT116, pilot screen, cell-based, HCT116 clonal line, CellTiter-Glo (AID 824); conditions: 60 h, at 10 µM, hits give low values;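 also: 0% = 20 µM Hyamine control and 100% = vehicle cell control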
[6] = inhibitors of the yeast RAM network, pilot screen, dse1pr::URA3 reporter, 5-FOA selection (AID 869;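 active = inhibition over a set limit, the all-compound mean plus 3 SD, in both replicate runs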;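 also: 0% = DMSO wells with no growth and 100% = 10 µM 1-NA-PP1 with full growth; RAM network block rescues cells from 5-FOA so hits raise OD615 growth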); conditions: S. cerevisiae dse1pr::URA3 5-FOA growth, OD615, 2 d; at 10 µM; hits give high values; strain carries analog-sensitive mutant Cbk1 kinase
[7] = RAM signaling pathway blockade in yeast – S. cerevisiae, Pdr1DBD-CYC8 efflux-inhibited sensitized strain, primary screen (AID 1298;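 active = RAM network inhibition above 8.4% in each of two replicates, 3 SD over the compound average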;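 also: 0% = DMSO untreated cells without growth and 100% = 10 µM 1-NA-PP1 full growth; higher means more yeast growth rescued from 5-FOA killing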); conditions: S. cerevisiae cbk1-as DSE1-URA3 strain, 5-FOA growth OD615, 2 d; at 50 µM; hits give high values

CCCn1cc(SCC(=O)Nc2nnc(C)s2)c2ccccc21
inactive: growth inhibition [1] 3.3% | growth inhibition [2] 0.865% | viability increase [3] -2.55% | viability [4] 91% | viability [5] 96.2% | inhibition [6] 1.1% | RAM network inhibition [7] 3.75%

COc1ccccc1NC(=O)N1CCN(c2ccc3nncn3n2)CC1
inactive: growth inhibition [1] -3.47% | growth inhibition [2] 0.79% | viability increase [3] 0.48% | viability [4] 106% | viability [5] 103% | inhibition [6] -0.315% | RAM network inhibition [7] 0.69%

Cc1cc(N2CCN(C3CCCCC3)CC2)n2nc(C)nc2n1
inactive: growth inhibition [1] 5.17% | growth inhibition [2] 4.13% | viability increase [3] -2.07% | viability [4] 93.5% | viability [5] 96.2% | inhibition [6] 2.16% | RAM network inhibition [7] 5.03%

CCn1c(C(=O)NC(C)c2ccc3c(c2)OCCO3)cc2sccc21 (configuration not stated)
inactive: growth inhibition [1] -7.09% | growth inhibition [2] -9.22% | viability increase [3] -0.14% | viability [4] 96.1% | viability [5] 82% | inhibition [6] 1.62% | RAM network inhibition [7] 3.22%

O=C1NCC2=C1C(c1ccc(Br)cc1)Nc1ccccc1N2 (configuration not stated)
inactive: growth inhibition [1] -14.3% | growth inhibition [2] -0.565% | viability increase [3] 0.99% | viability [4] 106% | viability [5] 96.1% | inhibition [6] -0.645% | RAM network inhibition [7] -2.69%

CC(=O)Nc1ccc(S(=O)(=O)NCc2ccc3c(c2)cc(C)n3C)cc1
inactive: growth inhibition [1] 8.2% | growth inhibition [2] 10.1% | viability increase [3] 0.21% | viability [4] 101% | viability [5] 99.2% | inhibition [6] 3.49% | RAM network inhibition [7] 2.12%

COc1ccc(CC(=O)Nc2cc(=O)n(C)c(=O)n2C)cc1
inactive: growth inhibition [1] -5.75% | growth inhibition [2] -4.35% | viability increase [3] 0.44% | viability [4] 102% | viability [5] 91% | inhibition [6] 1.85% | RAM network inhibition [7] -2.12%

O=[n+]1c2c(n([O-])c3c1CCCC3)CCCCC2
inactive: growth inhibition [1] -3.03% | growth inhibition [2] -9.11% | viability increase [3] 0.93% | viability [4] 102% | viability [5] 99.5% | inhibition [6] 0.345% | RAM network inhibition [7] -0.51%

Cc1ccc(C2N(c3ccc(F)cc3)C(=O)C3CCCN32)cc1 (configuration not stated)
inactive: growth inhibition [1] -0.945% | growth inhibition [2] -4.53% | viability increase [3] -1.55% | viability [4] 89.4% | viability [5] 97.3% | inhibition [6] 2.21% | RAM network inhibition [7] 4.87%

COc1cc(S(=O)(=O)N2CCN(c3ccccc3)CC2)ccc1Cl
inactive: growth inhibition [1] -16.9% | growth inhibition [2] -14% | viability increase [3] -3.07% | viability [4] 95.1% | viability [5] 95.3% | inhibition [6] 0.17% | RAM network inhibition [7] 6.95%

Cc1ccccc1-n1nc(C(=O)O)c(C)c(C#N)c1=O
inactive: growth inhibition [1] -3.86% | growth inhibition [2] -6.29% | viability increase [3] -0.28% | viability [4] 97.8% | viability [5] 98.6% | inhibition [6] 2.41% | RAM network inhibition [7] 3.52%

CCC(C)Sc1nc2c(cnn2-c2ccc(C)cc2)c(=O)[nH]1 (configuration not stated)
inactive: growth inhibition [1] -13% | growth inhibition [2] -3.34% | viability increase [3] -3.06% | viability [4] 93.9% | viability [5] 88.9% | inhibition [6] 4.24% | RAM network inhibition [7] 0.41%

COc1ccccc1C(=O)NC(CCSC)C(=O)NCC(c1ccco1)N(C)C (configuration not stated)
inactive: growth inhibition [1] -10.1% | growth inhibition [2] -0.55% | viability increase [3] -2.48% | viability [4] 87.2% | viability [5] 89.5% | inhibition [6] 1.89% | RAM network inhibition [7] 1.92%

Cn1c(C(=O)N2CCN(c3ccc(Cl)cc3)CC2)cc2c(=O)n(C)c3ccccc3c21
inactive: growth inhibition [1] -9.61% | growth inhibition [2] 2.92% | viability increase [3] -0.43% | viability [4] 93% | viability [5] 90.6% | inhibition [6] 2.57% | RAM network inhibition [7] 2.59%

CCOC(=O)c1sc(/N=C/N(C)C)c(C(=O)OCC)c1C
inactive: growth inhibition [1] -5.24% | growth inhibition [2] 0.92% | viability increase [3] -3.82% | viability [4] 95.3% | viability [5] 90.4% | inhibition [6] 1.98% | RAM network inhibition [7] 7.56%

Cc1c(N=C/C=C/c2ccccc2)cnn1C
inactive: growth inhibition [1] -8.46% | growth inhibition [2] -12.3% | viability increase [3] -5.08% | viability [4] 91.7% | viability [5] 90.5% | inhibition [6] 1.85% | RAM network inhibition [7] 3.36%

C=CCOc1ccc(C2c3c(oc4ccccc4c3=O)C(=O)N2c2ccccn2)cc1OCC (configuration not stated)
inactive: growth inhibition [1] -13.9% | growth inhibition [2] -10.5% | viability increase [3] -5.39% | viability [4] 77.9% | viability [5] 74.6% | inhibition [6] 2.57% | RAM network inhibition [7] 6.03%

CCN(CCNC(=O)Cn1c(=O)sc2ccccc21)c1ccccc1
inactive: growth inhibition [1] -10.6% | growth inhibition [2] 2.42% | viability increase [3] -3.76% | viability [4] 92.2% | viability [5] 84.9% | inhibition [6] 1.57% | RAM network inhibition [7] 2.04%

CN1CCN(C(=O)c2ccccc2NC(=O)c2cccs2)CC1
inactive: growth inhibition [1] -11% | growth inhibition [2] -8.35% | viability increase [3] -2.33% | viability [4] 98.5% | viability [5] 91.7% | inhibition [6] 0.45% | RAM network inhibition [7] 2.03%

CC1CCN(C(=O)CSc2nnc(Cn3c(=O)sc4ccccc43)n2C)CC1
inactive: growth inhibition [1] -3.65% | growth inhibition [2] -5% | viability increase [3] -0.3% | viability [4] 121% | viability [5] 112% | inhibition [6] 0.075% | RAM network inhibition [7] 3.13%

CC1CCCN(c2ncnc3c2cnn3-c2ccccc2)C1 (configuration not stated)
inactive: growth inhibition [1] -2.51% | growth inhibition [2] -4.29% | viability increase [3] -2.92% | viability [4] 77.5% | viability [5] 73.5% | inhibition [6] 0.15% | RAM network inhibition [7] 4.59%

COc1ccc2oc(C(=O)CCC(=O)O)c(N)c2c1
inactive: growth inhibition [1] -12.2% | growth inhibition [2] 8.27% | viability increase [3] -0.43% | viability [4] 93.3% | viability [5] 92.5% | inhibition [6] 1.98% | RAM network inhibition [7] 1.31%

CCN1CCN(c2cc(=O)n(C3CCCCC3)c(=O)[nH]2)CC1
inactive: growth inhibition [1] -13.3% | growth inhibition [2] -10.1% | viability increase [3] 0.11% | viability [4] 104% | viability [5] 102% | inhibition [6] 1.2% | RAM network inhibition [7] 2.53%

Clc1ccc(-c2noc(COc3ccccc3)n2)cc1
inactive: growth inhibition [1] -3.93% | growth inhibition [2] 14.3% | viability increase [3] 2.15% | viability [4] 101% | viability [5] 95.6% | inhibition [6] 0.745% | RAM network inhibition [7] 9.14%

CCN1C(=O)C(O)(CC(=O)c2ccc3c(c2)OCCO3)c2ccccc21 (configuration not stated)
inactive: growth inhibition [1] -0.735% | growth inhibition [2] -5.33% | viability increase [3] -2.07% | viability [4] 99.1% | viability [5] 94% | inhibition [6] 0.24% | RAM network inhibition [7] 5.92%

Fc1ccccc1N1CCN(C2CCN(Cc3c[nH]c4ccccc34)CC2)CC1
inactive: growth inhibition [1] -1.12% | growth inhibition [2] 2.13% | viability increase [3] -6.63% | viability [4] 47.1% | viability [5] 58.8% | inhibition [6] 1.08% | RAM network inhibition [7] 0.22%

CN(CCCNC(=O)C1CCC(=O)N1Cc1ccc(F)cc1)c1ccccc1 (configuration not stated)
inactive: growth inhibition [1] 4.99% | growth inhibition [2] -8.76% | viability increase [3] -1.51% | viability [4] 95.5% | viability [5] 90.5% | inhibition [6] 0.54% | RAM network inhibition [7] 0.72%

Cc1ccc(OCCN2CCCCCC2)c(C)c1
inactive: growth inhibition [1] -6.26% | growth inhibition [2] 2.46% | viability increase [3] -3.81% | viability [4] 71.1% | viability [5] 70.4% | inhibition [6] 1.21% | RAM network inhibition [7] 2.8%

O=C1N=C(N2CCOCC2)SC1=C1CCCCC1
inactive: growth inhibition [1] -8.5% | growth inhibition [2] -2.34% | viability increase [3] -2.09% | viability [4] 98% | viability [5] 97.1% | inhibition [6] 1.17% | RAM network inhibition [7] 1.84%

COCCOC(=O)C1=C(C)NC2=C(C(=O)CCC2)C1c1cc2c(cc1Br)OCO2 (configuration not stated)
inactive: growth inhibition [1] -18.1% | growth inhibition [2] -17% | viability increase [3] -0.03% | viability [4] 92.4% | viability [5] 102% | inhibition [6] 1.16% | RAM network inhibition [7] 5.69%

CCc1nnc(NC(=O)CSc2nnc(Cc3cccn3C)n2CCOC)s1
inactive: growth inhibition [1] -4.61% | growth inhibition [2] 32.5% | viability increase [3] -0.66% | viability [4] 96.8% | viability [5] 98.3% | inhibition [6] 0.98% | RAM network inhibition [7] 2.84%

Cc1ccc(S(=O)(=O)N(CC(O)CN2CCCCC2)c2ccccc2)cc1 (configuration not stated)
inactive: growth inhibition [1] 0.475% | growth inhibition [2] 0.56% | viability increase [3] -2.49% | viability [4] 71.6% | viability [5] 96.6% | inhibition [6] 2.97% | RAM network inhibition [7] 3.38%

COc1ccc(-c2[nH]c(-c3ccc(F)cc3)nc2SCC(=O)NCc2ccco2)cc1OC
inactive: growth inhibition [1] -4.83% | growth inhibition [2] 12.4% | viability increase [3] -2.49% | viability [4] 96.9% | viability [5] 92.9% | inhibition [6] 0.93% | RAM network inhibition [7] 4.24%

CN(C)c1ccc(CN2CCCCCC2)cc1
inactive: growth inhibition [1] -3.95% | growth inhibition [2] -24.5% | viability increase [3] -2% | viability [4] 87% | viability [5] 88.1% | inhibition [6] 0.44% | RAM network inhibition [7] 0.1%

CCOC(=O)N1CCN(C(=O)c2cc3c(=O)n(C)c4ccccc4c3n2C)CC1
inactive: growth inhibition [1] -9.54% | growth inhibition [2] 1.15% | viability increase [3] -2.85% | viability [4] 94.6% | viability [5] 89.9% | inhibition [6] 1.31% | RAM network inhibition [7] 0.42%

Cc1ccc2c(c1)c(C)c(C)n2CC(O)CN1CCCCC1C (configuration not stated)
inactive: growth inhibition [1] -9.72% | growth inhibition [2] -9.14% | viability increase [3] -4.02% | viability [4] 72.2% | viability [5] 79.6% | inhibition [6] 0.91% | RAM network inhibition [7] 2.28%
